Assay outcomes from PubChem.
PTPN22 inh 2 = inhibitors of human LYP (PTPN22) phosphatase. recombinant LYP catalytic domain, DiFMUP fluorescence. Q9Y2R2. AID 640. inhibition, % at 2 µM. actives 0.21% (n = 96,000);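 active means inhibition at 2 µM at or above a set limit, the screen mean plus 3 SD, cut at about 24% in these data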
HIV Rev-RRE inh = inhibitors of HIV-1 Rev-RRE RNA interaction. Rev peptide-RRE RNA binding, FRET. inhibition, % at 8 µM. actives 0.79% (n = 97,000). AID 704;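 active means inhibition above the screen-wide mean plus 3 SD, cut at about 35% in these data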
Target sequence (P05866 whole entry, looked up): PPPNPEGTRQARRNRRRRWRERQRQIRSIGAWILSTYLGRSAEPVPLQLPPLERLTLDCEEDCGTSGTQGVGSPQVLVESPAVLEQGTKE
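Test system – labelled RRE RNA duplex and labelled Rev peptide · Reagent – labelled Rev peptide · Doses – one concentration, 8 µM nominal · Incubation – 5 + 15 min at 25 °C · Signal – FRET fluorescence readout · Read-out basis – % inhibition of FRET ratio versus controls · Control set – DMSO wells as 0% and neomycin B wells as 100% inhibition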
PLAP act = activates human placental alkaline phosphatase | actives 1.2% (n = 96,000) | activation fold at 20 µM | P05187 | purified PLAP enzyme, luminescent substrate read-out; stronger effect = higher value | AID 696; in the data active means activation fold above about 2
Plk1 PBD FP = Plk1 (human) PBD binding inhibition. actives 0.13% (n = 97,000). inhibition, %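 (tested at about 20 µM)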. P53350. Plk1 PBD phosphopeptide binding, fluorescence polarization; in the data active means inhibition above about 34%, passing the limit was not always enough
Target sequence (P53350 whole entry, looked up): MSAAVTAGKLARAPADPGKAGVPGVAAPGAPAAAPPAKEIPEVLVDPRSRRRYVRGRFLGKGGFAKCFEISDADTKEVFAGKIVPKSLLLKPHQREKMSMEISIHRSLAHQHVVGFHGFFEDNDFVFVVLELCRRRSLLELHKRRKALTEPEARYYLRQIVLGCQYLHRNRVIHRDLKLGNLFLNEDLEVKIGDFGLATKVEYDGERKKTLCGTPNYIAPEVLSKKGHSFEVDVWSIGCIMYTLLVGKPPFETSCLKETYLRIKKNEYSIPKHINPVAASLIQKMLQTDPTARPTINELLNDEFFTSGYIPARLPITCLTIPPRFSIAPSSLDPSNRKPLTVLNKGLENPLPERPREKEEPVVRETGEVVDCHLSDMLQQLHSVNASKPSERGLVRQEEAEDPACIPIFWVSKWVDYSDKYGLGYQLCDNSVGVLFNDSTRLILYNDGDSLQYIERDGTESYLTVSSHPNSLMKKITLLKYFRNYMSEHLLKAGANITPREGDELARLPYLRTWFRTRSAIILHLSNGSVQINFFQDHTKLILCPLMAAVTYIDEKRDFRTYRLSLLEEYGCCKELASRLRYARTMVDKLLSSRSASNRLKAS
PLK1 kinase inh = blocks human PLK1 kinase activity | recombinant PLK1 kinase, TR-FRET peptide phosphorylation | inhibition, % at 10 µM | actives 0.53% (n = 97,000);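 active means inhibition of 50% or more in the single-concentration screen; inactive means inhibition below 50%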
PTPN22 act = increases human PTPN22 phosphatase activity. Q9Y2R2. recombinant LYP, DiFMUP fluorescence; 0 = plate median, 100 = signal doubled. activation, % at 2 µM. actives 0.11% (n = 96,000). AID 697;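 active means activation at 2 µM above a set limit, the mean plus 5 SD, cut at about 37% in these data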
Each line names hits and unclear results; the compound was inactive in the other large screens; [ ] = another dose, or the depositor's remark. Sampled rows, rich in hits. Any-hit rate of the full collection: about 2.7%.

O=c1cc(-c2ccccc2)[nH][nH]1	none (no result: PLAP act)
CCOc1ccc(C2CC(=O)NC(SC)=C2C#N)cc1 (stereo not given)	none
COc1ccc(S(N)(=O)=O)cc1C(=O)NCCCN1CCN(c2cccc(Cl)c2)CC1	none
CSCCC(NC(=O)OC(C)(C)C)C(=O)NC(C(=O)NC(CC(C)C)C(N)=O)C(C)C (stereo not given)	none
CCOc1cc(CNCc2ccccn2)ccc1OCC(=O)NC1CCCCC1	PLAP act 2
Cc1cc(C)nc(NC2=NCC(=O)N2c2cccc(Cl)c2)n1	PLAP act 2.1
CC(C)CSc1nnc2[nH]c(=O)cc(N)n12	none (no result: PLAP act)
C=CCNC(=S)NNC(=O)c1cccc2ccccc12	none
Nc1ccc(S(=O)(=O)NNC(=O)C(=O)NNc2ccccn2)cc1	none
O=C(CN(C(=O)CNC(=O)c1ccco1)c1ccc(Cl)c(Cl)c1)NC1CCCCC1	none
CN1CCc2nc(SCc3ccc(Cl)cc3)c(C#N)c(-c3cccs3)c2C1	HIV Rev-RRE inh 40.2 (no result: PLAP act)
O=c1cc(-c2cccs2)oc2ccc(Cl)cc12	none
Cc1oc(-c2cccc(Cl)c2)nc1CN1CCC(C(=O)NCCCN2CCCC2=O)CC1	none
COC(=O)c1cscc1NC(C)=O	none
Cc1ccc(N(CC(=O)NC2CCCC2)C(=O)CCCC(=O)Nc2ccccn2)cc1C	PLK1 kinase inh 58
O=C(Nc1ccc(F)cc1)N(Cc1ccco1)Cc1cc2cc3c(cc2[nH]c1=O)OCO3	HIV Rev-RRE inh 37
CCc1nnc(NC(=O)CN2CCN(c3nc(-c4ccccc4)cs3)CC2)s1	PLAP act 2.1
COC(=O)C1=CNC=C(C(=O)OC)C1c1ccc(C(=O)OC)cc1	PLAP act 2 (no result: PTPN22 inh 2, HIV Rev-RRE inh, Plk1 PBD FP, PLK1 kinase inh, PTPN22 act)
Cc1cccc(-c2nsc(SCC(=O)Nc3nccs3)n2)c1	none
C=CCn1c(-c2cccc3ccccc23)n[nH]c1=S	PLAP act 2.8
Cc1ccc2cc3c(N)c(C(=O)N4CCOCC4)sc3nc2c1	none
Nc1nc(-c2ccco2)c(-c2ccco2)s1	none
Cc1ccc(CNC(=O)C(OC(=O)c2ccco2)C(C)C)cc1 (stereo not given)	none (no result: PTPN22 inh 2, HIV Rev-RRE inh, Plk1 PBD FP, PLK1 kinase inh, PTPN22 act)
NS(=O)(=O)c1ccc(CNC(=O)C23CC4CC(CC(C4)C2)C3)cc1	none
Nn1c(Cc2cccc3ccccc23)nnc1SC1CCOC1=O (stereo not given)	none
CCOC(=O)c1ccc(N2C(=O)c3n[nH]c(C)c3C2c2ccco2)cc1 (stereo not given)	PLAP act 2.7
C=CCNC(=S)NNC(=O)c1cccn(Cc2ccc(Cl)c(Cl)c2)c1=O	PTPN22 inh 2 28
COc1ccc(S(=O)(=O)N(C)CC(=O)N2CCN(Cc3ccccc3)CC2)cc1C	PLAP act 2
CC(=O)Nc1cccc(NC(=O)CCn2cnc3cc(C)c(C)cc32)c1	PTPN22 inh 2 25
COc1cccc(/C=N/Nc2nc(Nc3ccccc3)nc(-n3nc(C)cc3C)n2)c1O	PLAP act 2.3
CC1=NN(C(=O)c2cccc(Cn3nc(C)c([N+](=O)[O-])c3C)c2)C(O)(C(F)(F)F)C1 (stereo not given)	PLAP act 2.1
CCN(CC)c1ccc2cc(-c3nnc(-c4ccccc4)o3)c(=O)oc2c1	HIV Rev-RRE inh 141[fluorescence artefact?] (no result: PLAP act)
CNC(=S)NNC(=O)c1cccn(Cc2cccc(Cl)c2)c1=O	PTPN22 inh 2 60
O=C(CC1(O)C(=O)Nc2ccccc21)c1ccccc1 (stereo not given)	PLK1 kinase inh 65 (no result: PTPN22 inh 2, PTPN22 act)
Cc1nn(-c2ccccc2)c(C)c1C(=O)OC/C(O)=C(\C#N)c1nc2ccccc2[nH]1	HIV Rev-RRE inh 40.3
COc1cc(C2C(C#N)=C(N)OC3=C2C(=O)CCC3)c([N+](=O)[O-])cc1OC (stereo not given)	HIV Rev-RRE inh 48
CCOC(=O)C1=C(CSc2nc(CC)c(C)cc2C#N)OC(N)=C(C#N)C1c1ccccc1 (stereo not given)	none
COc1ccccc1C1C=C(c2ccc(Cl)cc2)Nc2nc(NS(C)(=O)=O)nn21 (stereo not given)	none
CCCn1c(SCC(=O)c2cc(OC)ccc2OC)nc2c1c(=O)n(C)c(=O)n2C	none
CCOc1cc(C2c3c(n[nH]c3C)C(=O)N2c2ccc(Br)cc2)ccc1O (stereo not given)	PLAP act 2.3
O=C(CN1CCCC1)Nc1c2c(nc3ccccc13)N(Cc1ccccc1)CC2	PLAP act 2
CCc1ccc(OCC(=O)N/N=C2\CC(=O)c3ccccc32)cc1	PLAP act 2.4
Cc1cc(C)nc(SCc2nnc(SCC(=O)Nc3nc(-c4ccccc4)cs3)n2-c2ccccc2)n1	PLAP act 2
COc1cccc(-c2nn(C)c3sc(C(=O)NCc4ccc5c(c4)OCO5)cc23)c1	PLAP act 2.2
COC(=O)C1=C(N)Oc2cc(N(C)C)ccc2C1c1ccccc1OC (stereo not given)	HIV Rev-RRE inh 37.1
Oc1ccc(Nc2nc(-c3ccc4ccccc4c3)cs2)cc1	none
CC(=O)NC(C)c1nc2ccccc2n1C(C)C (stereo not given)	none
O=C(Nc1cccn(Cc2c(Cl)cccc2Cl)c1=O)c1ccccc1Cl	none
COc1ccc(NC(=O)NCCCN2CCc3ccccc3C2)cc1	none (no result: PTPN22 inh 2, HIV Rev-RRE inh, Plk1 PBD FP, PLK1 kinase inh, PTPN22 act)
COc1ccccc1NC(=O)CSc1nc(N)cc(N)n1	none
O=C(O)c1sccc1S(=O)(=O)c1ccccc1	none
Cc1ccc(N2CC(C(=O)Nc3nccs3)CC2=O)cc1Cl (stereo not given)	none
Cc1ccc(-c2ccc(CCC(=O)O)n2CC2CCCO2)cc1 (stereo not given)	none
Cc1ccc(S(=O)(=O)NNC(=O)C(=O)NNc2ccccn2)cc1	PLAP act 2.4
Cc1nc2c3ccccc3n(CC(=O)c3ccc(F)cc3)c(=O)n2n1	none (no result: PTPN22 inh 2, PTPN22 act)
C=CCn1c(Cc2ccc(OC)cc2)nnc1SCc1nc2ccccc2c(=O)[nH]1	none
O=S(=O)(c1ccc(N2CCC(c3ccc(Cl)cc3)=N2)cc1)N(CCO)CCO	PLAP act 2.2
S=C(Nc1cccc(Cl)c1)Nc1ccccc1Oc1ccccc1	none
COC(=O)c1cc(NC(=O)Cc2ccc(OC)c(OC)c2)cc(C(=O)OC)c1	none
Oc1ccc(CN2CCc3ccccc3C2)c2cccnc12	PLAP act 2.1
CCCOC(=O)c1ccc(OC(=O)c2ccco2)cc1	none
CN(C)CCCNS(=O)(=O)c1ccc(N2CCC(c3ccc(Cl)cc3)=N2)cc1	PLAP act 2.3
COc1ccc(Cl)cc1S(=O)(=O)N1CCCC(C(=O)NCC(N)=O)C1 (stereo not given)	none (no result: PLAP act)
O=S(=O)(NCC1CCCO1)c1cc(Br)c(Br)s1 (stereo not given)	none (no result: PTPN22 inh 2, HIV Rev-RRE inh, Plk1 PBD FP, PLK1 kinase inh, PTPN22 act)
Cn1c(CSCc2ccccc2Cl)nnc1SCC(=O)Nc1nccs1	PLK1 kinase inh 65.1
Cc1cc(-n2c(C)cc(C(=O)CSc3nc4ccccc4c(=O)n3Cc3ccco3)c2C)no1	none
COC(=O)c1ccccc1NC(=O)CSc1n[nH]c(C)n1	none (no result: PLAP act)
CO/N=C/C(=N\Nc1ccc(OC)cc1)C(=O)c1ccc(OC)cc1	none
